Common to all, as to assay type: cell-based
Test [1] has as its target T1, Sodium channel protein type 9 subunit alpha (Homo sapiens, UniProt Q15858). Description: Inhibition of human Nav1.7 expressed in HEK293 cells assessed as inward peak current by ion-works quattro patch clamp electrophysiology method. For orientation: Patch clamp records ionic current or voltage across a cell membrane.
The target in test [2] is T2, Sodium channel protein type 5 subunit alpha (Homo sapiens, UniProt Q14524). Description: Inhibition of human Nav1.5 expressed in HEK293 cells by whole cell patch clamp electrophysiology method. Put shortly: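 Stable HEK293 line expressing human NaV1.5, recorded on the PatchXpress 7000A. Percent inhibition versus concentration was pooled from at least 10 cells, with two to three points per concentration. The pooled set was fitted with a four-parameter Hill equation to give a single IC50 curve.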
T2 sequence (Q14524 whole entry): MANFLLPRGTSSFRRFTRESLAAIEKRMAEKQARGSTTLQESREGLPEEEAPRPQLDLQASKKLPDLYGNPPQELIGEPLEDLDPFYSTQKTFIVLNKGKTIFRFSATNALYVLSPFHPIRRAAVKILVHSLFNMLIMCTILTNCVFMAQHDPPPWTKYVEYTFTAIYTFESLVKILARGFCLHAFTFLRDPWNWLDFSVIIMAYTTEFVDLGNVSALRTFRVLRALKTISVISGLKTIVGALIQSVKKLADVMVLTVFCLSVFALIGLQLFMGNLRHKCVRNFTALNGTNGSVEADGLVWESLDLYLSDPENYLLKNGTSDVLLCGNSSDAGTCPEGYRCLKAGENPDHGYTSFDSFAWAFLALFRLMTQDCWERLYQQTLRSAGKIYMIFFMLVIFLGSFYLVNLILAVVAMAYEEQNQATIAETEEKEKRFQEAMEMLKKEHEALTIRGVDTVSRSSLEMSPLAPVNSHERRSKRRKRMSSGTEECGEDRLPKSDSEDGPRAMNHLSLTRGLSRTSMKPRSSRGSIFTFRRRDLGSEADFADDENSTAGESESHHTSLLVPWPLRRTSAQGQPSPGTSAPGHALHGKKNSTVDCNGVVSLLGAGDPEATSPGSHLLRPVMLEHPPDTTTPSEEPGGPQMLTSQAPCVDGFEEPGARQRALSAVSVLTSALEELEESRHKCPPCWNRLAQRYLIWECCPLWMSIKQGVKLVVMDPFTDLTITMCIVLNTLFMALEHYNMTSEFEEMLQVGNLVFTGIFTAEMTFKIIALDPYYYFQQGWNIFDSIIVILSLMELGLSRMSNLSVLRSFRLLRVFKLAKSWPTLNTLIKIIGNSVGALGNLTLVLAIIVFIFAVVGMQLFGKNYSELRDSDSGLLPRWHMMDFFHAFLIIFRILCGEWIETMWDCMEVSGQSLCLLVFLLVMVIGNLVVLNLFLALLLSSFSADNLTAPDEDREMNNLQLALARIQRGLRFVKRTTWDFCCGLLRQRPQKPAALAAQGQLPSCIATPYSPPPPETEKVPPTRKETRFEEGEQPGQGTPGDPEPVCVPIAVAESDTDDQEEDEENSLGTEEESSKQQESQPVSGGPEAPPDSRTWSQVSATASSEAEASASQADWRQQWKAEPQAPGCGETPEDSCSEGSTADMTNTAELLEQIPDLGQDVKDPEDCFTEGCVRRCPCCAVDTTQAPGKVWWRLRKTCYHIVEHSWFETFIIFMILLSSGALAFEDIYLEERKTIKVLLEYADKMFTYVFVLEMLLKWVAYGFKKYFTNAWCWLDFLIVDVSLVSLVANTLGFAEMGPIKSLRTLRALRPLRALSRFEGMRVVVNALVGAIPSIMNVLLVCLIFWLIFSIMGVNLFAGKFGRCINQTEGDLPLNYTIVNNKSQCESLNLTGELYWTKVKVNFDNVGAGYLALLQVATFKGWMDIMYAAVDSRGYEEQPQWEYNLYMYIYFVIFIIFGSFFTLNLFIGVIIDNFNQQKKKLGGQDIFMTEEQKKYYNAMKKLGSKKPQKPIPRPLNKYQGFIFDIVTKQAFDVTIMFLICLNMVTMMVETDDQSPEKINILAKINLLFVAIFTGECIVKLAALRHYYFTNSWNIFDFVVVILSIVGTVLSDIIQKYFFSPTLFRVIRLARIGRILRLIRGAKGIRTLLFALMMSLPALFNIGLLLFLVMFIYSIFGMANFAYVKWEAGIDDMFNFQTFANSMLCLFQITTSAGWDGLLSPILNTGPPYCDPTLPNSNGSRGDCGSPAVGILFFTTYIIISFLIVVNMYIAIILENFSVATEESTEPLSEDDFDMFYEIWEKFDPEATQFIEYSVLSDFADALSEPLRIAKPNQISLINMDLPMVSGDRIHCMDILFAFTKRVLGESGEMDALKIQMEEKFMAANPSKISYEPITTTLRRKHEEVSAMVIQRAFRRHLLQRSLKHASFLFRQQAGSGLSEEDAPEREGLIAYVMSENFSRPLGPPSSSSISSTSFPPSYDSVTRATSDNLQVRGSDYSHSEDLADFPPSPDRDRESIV

Test [3] concerns the target T1, Sodium channel protein type 9 subunit alpha. Put plainly: Inhibition of human Nav1.7 expressed in HEK293 cells by whole cell patch clamp electrophysiology method.
Test [4] addresses T2, Sodium channel protein type 5 subunit alpha. Put plainly: Inhibition of human Nav1.5 expressed in HEK293 cells assessed as inward peak current by ion-works quattro patch clamp electrophysiology method. Put shortly:
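Stable HEK293 line expressing human NaV1.5, recorded by population patch clamp on the IonWorks Quattro.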

Positions of bridges follow the written chain, without caps; N, C: chain ends. Residues, ends and D or L forms follow the SMILES beside them.

T1 sequence (Q15858 whole entry): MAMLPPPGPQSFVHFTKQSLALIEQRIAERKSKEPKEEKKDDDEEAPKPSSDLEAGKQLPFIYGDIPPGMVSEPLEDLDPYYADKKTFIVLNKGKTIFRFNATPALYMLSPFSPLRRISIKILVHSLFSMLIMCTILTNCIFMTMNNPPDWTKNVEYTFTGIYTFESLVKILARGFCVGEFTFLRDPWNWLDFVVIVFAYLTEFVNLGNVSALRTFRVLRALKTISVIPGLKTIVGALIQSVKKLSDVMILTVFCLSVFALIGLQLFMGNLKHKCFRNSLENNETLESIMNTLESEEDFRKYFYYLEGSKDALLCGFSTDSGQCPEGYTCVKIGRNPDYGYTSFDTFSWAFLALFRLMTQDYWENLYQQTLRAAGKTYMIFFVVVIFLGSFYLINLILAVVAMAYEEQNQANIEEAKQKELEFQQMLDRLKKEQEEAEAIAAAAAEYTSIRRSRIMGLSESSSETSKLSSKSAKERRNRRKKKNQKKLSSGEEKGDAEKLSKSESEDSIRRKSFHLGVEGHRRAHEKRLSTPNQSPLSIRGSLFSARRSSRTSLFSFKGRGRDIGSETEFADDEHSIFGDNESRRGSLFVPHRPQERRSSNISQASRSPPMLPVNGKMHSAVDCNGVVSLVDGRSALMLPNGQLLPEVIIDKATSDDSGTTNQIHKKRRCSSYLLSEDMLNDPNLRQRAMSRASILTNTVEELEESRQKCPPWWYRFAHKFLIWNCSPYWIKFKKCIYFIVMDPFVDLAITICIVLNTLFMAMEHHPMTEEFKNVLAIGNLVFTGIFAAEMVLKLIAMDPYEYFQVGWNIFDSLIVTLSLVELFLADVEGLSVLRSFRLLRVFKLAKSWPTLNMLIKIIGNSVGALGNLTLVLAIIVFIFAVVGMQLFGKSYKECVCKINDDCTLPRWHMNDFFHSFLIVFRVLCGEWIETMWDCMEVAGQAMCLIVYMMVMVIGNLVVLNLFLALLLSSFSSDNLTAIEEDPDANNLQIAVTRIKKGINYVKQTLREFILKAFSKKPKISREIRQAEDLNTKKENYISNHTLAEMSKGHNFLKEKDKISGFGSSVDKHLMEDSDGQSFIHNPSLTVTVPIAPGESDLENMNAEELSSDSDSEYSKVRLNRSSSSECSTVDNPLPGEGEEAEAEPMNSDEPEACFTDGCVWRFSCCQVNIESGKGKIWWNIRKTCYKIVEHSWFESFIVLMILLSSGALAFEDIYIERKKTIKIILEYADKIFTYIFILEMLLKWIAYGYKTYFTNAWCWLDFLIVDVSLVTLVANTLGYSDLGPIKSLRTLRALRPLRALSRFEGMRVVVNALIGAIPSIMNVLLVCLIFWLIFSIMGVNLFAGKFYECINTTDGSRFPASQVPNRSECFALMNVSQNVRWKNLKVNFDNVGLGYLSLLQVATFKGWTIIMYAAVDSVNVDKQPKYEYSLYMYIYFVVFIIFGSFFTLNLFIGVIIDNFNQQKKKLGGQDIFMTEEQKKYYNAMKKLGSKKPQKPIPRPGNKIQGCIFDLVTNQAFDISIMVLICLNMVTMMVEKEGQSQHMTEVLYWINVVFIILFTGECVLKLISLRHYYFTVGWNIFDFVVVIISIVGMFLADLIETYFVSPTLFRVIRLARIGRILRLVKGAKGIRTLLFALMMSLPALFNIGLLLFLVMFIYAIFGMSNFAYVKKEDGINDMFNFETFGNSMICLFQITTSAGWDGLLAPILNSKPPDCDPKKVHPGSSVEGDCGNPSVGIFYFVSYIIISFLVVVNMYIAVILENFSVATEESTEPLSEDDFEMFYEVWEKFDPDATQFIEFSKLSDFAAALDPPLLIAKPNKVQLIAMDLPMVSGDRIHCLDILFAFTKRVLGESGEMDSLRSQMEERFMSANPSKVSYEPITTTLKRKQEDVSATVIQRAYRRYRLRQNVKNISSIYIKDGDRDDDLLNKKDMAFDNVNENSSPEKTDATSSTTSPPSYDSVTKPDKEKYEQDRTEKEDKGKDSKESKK

Usually IC50 stands for the concentration needed to halve the response being measured. On to `CC[C@H](C)[C@@H]1NC(=O)[C@@H]2CSSC[C@@H]3NC(=O)[C@H](C(C)C)NC(=O)[C@H](CC(C)C)NC(=O)[C@H](CC(N)=O)NC(=O)[C@@H]4CCCN4C(=O)[C@H](CCCNC(N)=O)NC(=O)[C@H](CSSC[C@H](NC(=O)[C@@H](N)CC(=O)O)C(=O)N[C@@H](CC(C)C)C(=O)NCC(=O)N[C@@H](Cc4ccccc4)C(=O)N[C@@H](CCSC)C(=O)N[C@@H](CCCNC(=N)N)C(=O)N[C@@H](CCCCN)C(=O)N2)NC(=O)[C@H](CSSC[C@@H](C(=O)N[C@@H](CCCCN)C(=O)N[C@@H](Cc2ccc(O)cc2)C(=O)N[C@H](C(=O)N[C@@H](Cc2ccccc2)C(N)=O)C(C)C)NC(=O)[C@H](Cc2c[nH]c4ccccc24)NC(=O)[C@H](CCCCN)NC(=O)[C@H](Cc2cnc[nH]2)NC(=O)[C@H]([C@@H](C)O)NC(=O)[C@H](CCCNC(=N)N)NC(=O)[C@H](CO)NC3=O)NC(=O)[C@H](CCCCN)NC(=O)[C@H](CC(=O)O)NC(=O)[C@H](CC(N)=O)NC(=O)[C@H](CC(=O)O)NC(=O)[C@@H]2CCCN2C1=O`, for which the IC50 in test [1] was 180 nM; in test [2] it was above 10000 nM; in test [3], 1.9 nM; in test [4], above 5000 nM.

Regarding `CSCC[C@@H]1NC(=O)[C@H](Cc2ccccc2)NC(=O)CNC(=O)[C@H](CC(C)C)NC(=O)[C@@H](NC(=O)[C@@H](N)CC(=O)O)CSSC[C@@H]2NC(=O)[C@@H]3CSSC[C@@H](C(=O)N[C@@H](CCCCN)C(=O)N[C@@H](Cc4ccc(O)cc4)C(=O)N[C@H](C(=O)N[C@@H](Cc4ccccc4)C(N)=O)C(C)C)NC(=O)[C@H](Cc4c[nH]c5ccccc45)NC(=O)[C@H](CCCCN)NC(=O)[C@H](Cc4cnc[nH]4)NC(=O)[C@H]([C@@H](C)O)NC(=O)[C@H](CCCNC(=N)N)NC(=O)[C@H](CO)NC(=O)[C@H](CSSC[C@H](NC(=O)[C@H](CCCCN)NC(=O)[C@H](CCCNC(=N)N)NC1=O)C(=O)N[C@@H](CC(=O)O)C(=O)N1CCC[C@H]1C(=O)N[C@@H](CC(=O)O)C(=O)N[C@@H](CC(N)=O)C(=O)N[C@@H](CC(=O)O)C(=O)N[C@@H](CCCCN)C(=O)N3)NC(=O)[C@H](C(C)C)NC(=O)[C@H](CC(C)C)NC(=O)[C@H](CC(N)=O)NC(=O)[C@@H]1CCCN1C(=O)[C@H](CCCNC(=N)N)NC2=O` (H-DCLGFMRKCDPDNDKCCRPNLVCSRTHKWCKYVF-NH2; disulfide 2-17, 9-23, 16-30), the IC50 in test [2] is above 10000 nM; in test [3] it was 4 nM; in test [4] it was above 5000 nM.

For `CSCC[C@@H]1NC(=O)[C@H](Cc2ccccc2)NC(=O)CNC(=O)[C@H](CC(C)C)NC(=O)[C@@H](NC(=O)[C@@H](N)CC(=O)O)CSSC[C@@H]2NC(=O)[C@@H]3CSSC[C@@H](C(=O)N[C@@H](CCCCN)C(=O)N[C@@H](Cc4ccc(O)cc4)C(=O)N[C@H](C(=O)N[C@@H](Cc4ccccc4)C(N)=O)C(C)C)NC(=O)[C@H](Cc4c[nH]c5ccccc45)NC(=O)[C@H](CCCCN)NC(=O)[C@H](Cc4cnc[nH]4)NC(=O)[C@H]([C@@H](C)O)NC(=O)[C@H](CCCNC(=N)N)NC(=O)[C@H](CO)NC(=O)[C@H](CSSC[C@H](NC(=O)[C@H](CCCCN)NC(=O)[C@H](CCCNC(=N)N)NC1=O)C(=O)N[C@@H](CCC(=O)O)C(=O)N1CCC[C@H]1C(=O)N[C@@H](CC(=O)O)C(=O)N[C@@H](CC(N)=O)C(=O)N[C@@H](CC(=O)O)C(=O)N[C@@H](CCCCN)C(=O)N3)NC(=O)[C@H](C(C)C)NC(=O)[C@H](CC(C)C)NC(=O)[C@H](CC(N)=O)NC(=O)[C@@H]1CCCN1C(=O)[C@H](CCCNC(=N)N)NC2=O` (H-DCLGFMRKCEPDNDKCCRPNLVCSRTHKWCKYVF-NH2; disulfide 2-17, 9-23, 16-30), the IC50 in test [2] was above 10000 nM; in test [3], 2.1 nM; in test [4], above 5000 nM.

Regarding `CC[C@H](C)[C@@H]1NC(=O)[C@@H]2CSSC[C@@H]3NC(=O)[C@H](C(C)C)NC(=O)[C@H](CC(C)C)NC(=O)[C@H](CC(N)=O)NC(=O)[C@@H]4CCCN4C(=O)[C@H](CCCNC(=N)N)NC(=O)[C@H](CSSC[C@H](NC(=O)[C@@H](N)CC(=O)O)C(=O)N[C@@H](CC(C)C)C(=O)NCC(=O)N[C@@H](Cc4ccccc4)C(=O)N[C@@H](CCSC)C(=O)N[C@@H](CCCNC(=N)N)C(=O)N[C@@H](CCCCN)C(=O)N2)NC(=O)[C@H](CSSC[C@@H](C(=O)N[C@@H](CCCCN)C(=O)N[C@@H](Cc2ccc(O)cc2)C(=O)N[C@H](C(=O)N[C@@H](Cc2ccccc2)C(N)=O)C(C)C)NC(=O)[C@H](Cc2c[nH]c4ccccc24)NC(=O)[C@H](CCCCN)NC(=O)[C@H](Cc2cnc[nH]2)NC(=O)[C@H]([C@@H](C)O)NC(=O)[C@H](CCCNC(=N)N)NC(=O)[C@H](CO)NC3=O)NC(=O)[C@H](CCCCN)NC(=O)[C@H](CC(=O)O)NC(=O)[C@H](CC(N)=O)NC(=O)[C@H](CC(=O)O)NC(=O)[C@H](CCC(=O)O)NC1=O` (H-DCLGFMRKCIEDNDKCCRPNLVCSRTHKWCKYVF-NH2; disulfide 2-17, 9-23, 16-30), the values for the IC50 in test [2], in test [3] and in test [4] were above 10000 nM, 2.5 nM and above 5000 nM, respectively.

Turning to `CC[C@H](C)[C@@H]1NC(=O)[C@@H]2CSSC[C@@H]3NC(=O)[C@H](C(C)C)NC(=O)[C@H](CC(C)C)NC(=O)[C@H](CC(N)=O)NC(=O)[C@@H]4CCCN4C(=O)[C@H](CCC(=O)O)NC(=O)[C@H](CSSC[C@H](NC(=O)[C@@H](N)CC(=O)O)C(=O)N[C@@H](CC(C)C)C(=O)NCC(=O)N[C@@H](Cc4ccccc4)C(=O)N[C@@H](CCSC)C(=O)N[C@@H](CCCNC(=N)N)C(=O)N[C@@H](CCCCN)C(=O)N2)NC(=O)[C@H](CSSC[C@@H](C(=O)N[C@@H](CCCCN)C(=O)N[C@@H](Cc2ccc(O)cc2)C(=O)N[C@H](C(=O)N[C@@H](Cc2ccccc2)C(N)=O)C(C)C)NC(=O)[C@H](Cc2c[nH]c4ccccc24)NC(=O)[C@H](CCCCN)NC(=O)[C@H](Cc2cnc[nH]2)NC(=O)[C@H]([C@@H](C)O)NC(=O)[C@H](CCCNC(=N)N)NC(=O)[C@H](CO)NC3=O)NC(=O)[C@H](CCCCN)NC(=O)[C@H](CC(=O)O)NC(=O)[C@H](CC(N)=O)NC(=O)[C@H](CC(=O)O)NC(=O)[C@@H]2CCCN2C1=O` (H-DCLGFMRKCIPDNDKCCEPNLVCSRTHKWCKYVF-NH2; disulfide 2-17, 9-23, 16-30), the values for the IC50 in test [2], in test [3] and in test [4] were above 10000 nM, 17 nM and above 5000 nM, respectively.

For the compound `CC[C@H](C)[C@@H]1NC(=O)[C@@H]2CSSC[C@@H]3NC(=O)[C@H](C(C)C)NC(=O)[C@H](CC(C)C)NC(=O)[C@H](CC(N)=O)NC(=O)[C@@H]4CCCN4C(=O)[C@H](CCCCN)NC(=O)[C@H](CSSC[C@H](NC(=O)[C@@H](N)CC(=O)O)C(=O)N[C@@H](CC(C)C)C(=O)NCC(=O)N[C@@H](Cc4ccccc4)C(=O)N[C@@H](CCSC)C(=O)N[C@@H](CCCNC(=N)N)C(=O)N[C@@H](CCCCN)C(=O)N2)NC(=O)[C@H](CSSC[C@@H](C(=O)N[C@@H](CCCCN)C(=O)N[C@@H](Cc2ccc(O)cc2)C(=O)N[C@H](C(=O)N[C@@H](Cc2ccccc2)C(N)=O)C(C)C)NC(=O)[C@H](Cc2c[nH]c4ccccc24)NC(=O)[C@H](CCCCN)NC(=O)[C@H](Cc2cnc[nH]2)NC(=O)[C@H]([C@@H](C)O)NC(=O)[C@H](CCCNC(=N)N)NC(=O)[C@H](CO)NC3=O)NC(=O)[C@H](CCCCN)NC(=O)[C@H](CC(=O)O)NC(=O)[C@H](CC(N)=O)NC(=O)[C@H](CC(=O)O)NC(=O)[C@@H]2CCCN2C1=O` (H-DCLGFMRKCIPDNDKCCKPNLVCSRTHKWCKYVF-NH2; disulfide 2-17, 9-23, 16-30), the IC50 in test [1] is 360 nM; in test [2], 15900 nM; in test [3], 1.6 nM; in test [4], above 5000 nM.

As for `CC[C@H](C)[C@@H]1NC(=O)[C@@H]2CSSC[C@@H]3NC(=O)[C@H](C(C)C)NC(=O)[C@H](CC(C)C)NC(=O)[C@H](CC(N)=O)NC(=O)[C@H](CCCCN)NC(=O)[C@H](CCCNC(=N)N)NC(=O)[C@H](CSSC[C@H](NC(=O)[C@@H](N)CC(=O)O)C(=O)N[C@@H](CC(C)C)C(=O)NCC(=O)N[C@@H](Cc4ccccc4)C(=O)N[C@@H](CCSC)C(=O)N[C@@H](CCCNC(=N)N)C(=O)N[C@@H](CCCCN)C(=O)N2)NC(=O)[C@H](CSSC[C@@H](C(=O)N[C@@H](CCCCN)C(=O)N[C@@H](Cc2ccc(O)cc2)C(=O)N[C@H](C(=O)N[C@@H](Cc2ccccc2)C(N)=O)C(C)C)NC(=O)[C@H](Cc2c[nH]c4ccccc24)NC(=O)[C@H](CCCCN)NC(=O)[C@H](Cc2cnc[nH]2)NC(=O)[C@H]([C@@H](C)O)NC(=O)[C@H](CCCNC(=N)N)NC(=O)[C@H](CO)NC3=O)NC(=O)[C@H](CCCCN)NC(=O)[C@H](CC(=O)O)NC(=O)[C@H](CC(N)=O)NC(=O)[C@H](CC(=O)O)NC(=O)[C@@H]2CCCN2C1=O` (H-DCLGFMRKCIPDNDKCCRKNLVCSRTHKWCKYVF-NH2; disulfide 2-17, 9-23, 16-30), the IC50 in test [2] was above 10000 nM; in test [3], 2.3 nM; in test [4] it was above 5000 nM.

`CC[C@H](C)[C@@H]1NC(=O)[C@@H]2CSSC[C@@H]3NC(=O)[C@H](C(C)C)NC(=O)[C@H](CC(C)C)NC(=O)[C@H](CC(N)=O)NC(=O)[C@@H]4CCCN4C(=O)[C@H](CCCNC(=N)N)NC(=O)[C@H](CSSC[C@H](NC(=O)[C@@H](N)CC(=O)O)C(=O)N[C@@H](CC(C)C)C(=O)NCC(=O)N[C@@H](Cc4ccccc4)C(=O)N[C@@H](CCSC)C(=O)N[C@@H](CCCNC(=N)N)C(=O)N[C@@H](CCCCN)C(=O)N2)NC(=O)[C@H](CSSC[C@@H](C(=O)N[C@@H](CCCCN)C(=O)N[C@@H](Cc2ccc(O)cc2)C(=O)N[C@H](C(=O)N[C@@H](Cc2ccccc2)C(N)=O)C(C)C)NC(=O)[C@H](Cc2c[nH]c4ccccc24)NC(=O)[C@H](CC(=O)O)NC(=O)[C@H](Cc2cnc[nH]2)NC(=O)[C@H]([C@@H](C)O)NC(=O)[C@H](CCCNC(=N)N)NC(=O)[C@H](CO)NC3=O)NC(=O)[C@H](CCCCN)NC(=O)[C@H](CC(=O)O)NC(=O)[C@H](CC(N)=O)NC(=O)[C@H](CC(=O)O)NC(=O)[C@@H]2CCCN2C1=O` (H-DCLGFMRKCIPDNDKCCRPNLVCSRTHDWCKYVF-NH2; disulfide 2-17, 9-23, 16-30): the IC50 was above 10000 nM in test [2] and 16 nM in test [3].
